From ChEMBL document CHEMBL1153370, “New pyridazine derivatives: synthesis, chemistry and biological activity” (2009)

What was measured:
Assay type in all cases: functional
Candida albicans = assay: Antifungal activity Candida albicans ATCC 10231 after 48 hrs at 28 degC by agar diffusion technique
In short: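 Fungi were maintained on Mueller Hinton agar and tested by diffusion on agar seeded with the organism. After 48 h incubation at 28 °C, the inhibition zone diameter (mm, mean) was measured.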

Bacillus subtilis [1] = assay: Antibacterial activity Bacillus subtilis after 24 hrs at 30 degC by agar diffusion technique
In short: (§1)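 Agar diffusion method. Bacteria were maintained on Mueller Hinton agar, and the agar medium was inoculated with each test organism. Plates were incubated 24 h at 30 °C, then the diameter of the inhibition zone was measured in mm and reported as the mean diameter.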

Pseudomonas aeruginosa [2] = assay: Antibacterial activity Pseudomonas aeruginosa after 24 hrs at 30 degC by agar diffusion technique; in short: as §1
Staphylococcus aureus [3] = assay: Antibacterial activity Staphylococcus aureus ATCC 25923 after 24 hrs at 30 degC by agar diffusion technique; in short: as §1
Micrococcus luteus [4] = assay: Antibacterial activity Sarcina lutea ATCC 9341 after 24 hrs at 30 degC by agar diffusion technique; in short: as §1
Escherichia coli [5] = assay: Antibacterial activity Escherichia coli ATCC 25922 after 24 hrs at 30 degC by agar diffusion technique; in short: as §1
Pseudomonas aeruginosa [6] = assay: Antibacterial activity Pseudomonas aeruginosa at 30 ug/disk after 24 hrs at 30 degC by agar diffusion technique; conditions: read-out: Diameter of inhibition zone; in short: as §1
Escherichia coli [7] = assay: Antibacterial activity Escherichia coli ATCC 25922 at 30 ug/disk after 24 hrs at 30 degC by agar diffusion technique; conditions: ATCC 25922, 24 h, read-out: Diameter of inhibition zone
In short: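 Agar diffusion method; organisms kept on Mueller Hinton agar, and agar media were inoculated with the test culture. Bacterial plates incubated 24 h at 30 °C, then diameter of the inhibition zone measured in mm (mean diameter).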

Micrococcus luteus [8] = assay: Antibacterial activity Sarcina lutea ATCC 9341 at 30 ug/disk after 24 hrs at 30 degC by agar diffusion technique; conditions: ATCC 9341, 24 h, read-out: Diameter of inhibition zone; in short: as §1
Bacillus subtilis [9] = assay: Antibacterial activity Bacillus subtilis at 30 ug/disk after 24 hrs at 30 degC by agar diffusion technique; conditions: read-out: Diameter of inhibition zone; in short: as §1
Staphylococcus aureus [10] = assay: Antibacterial activity Staphylococcus aureus ATCC 25923 at 30 ug/disk after 24 hrs at 30 degC by agar diffusion technique; conditions: ATCC 25923, 24 h, read-out: Diameter of inhibition zone; in short: as §1

Structure (SMILES)	Diameter of inhibition zone (Candida albicans) [mm]	Diameter of inhibition zone (Bacillus subtilis [1]) [mm]	Diameter of inhibition zone (Pseudomonas aeruginosa [2]) [mm]	Diameter of inhibition zone (Staphylococcus aureus [3]) [mm]	Diameter of inhibition zone (Micrococcus luteus [4]) [mm]	Diameter of inhibition zone (Escherichia coli [5]) [mm]	zone of inhibition at 30 µg/disc (Pseudomonas aeruginosa [6]) [mm]	zone of inhibition at 30 µg/disc (Escherichia coli [7]) [mm]	zone of inhibition at 30 µg/disc (Micrococcus luteus [8]) [mm]	zone of inhibition at 30 µg/disc (Bacillus subtilis [9]) [mm]	zone of inhibition at 30 µg/disc (Staphylococcus aureus [10]) [mm]
COC(=O)[C@H]1[C@H](C(=O)OC)[C@H](C(=O)c2ccc(Cl)cc2)N2N=CC=C[C@@H]12	27	36	15	23	54	31	–	–	–	–	–
Cc1ccc(C(=O)[C@@H]2C[C@H](C#N)[C@@H]3C=CC=NN23)cc1	30	39	19	46	67	23	–	–	–	–	–
COC(=O)c1c(C(=O)OC)c2cccnn2c1C(=O)c1ccc(F)cc1	21	23	15	27	52	21	–	–	–	–	–
COC(=O)[C@H]1[C@H](C(=O)OC)[C@H](C(=O)c2ccc(C)cc2)N2N=CC=C[C@@H]12	29	38	17	47	59	37	–	–	–	–	–
COC(=O)c1c(C(=O)OC)c2cccnn2c1C(=O)c1ccc(Cl)cc1	24	26	18	30	57	31	–	–	–	–	–
COC(=O)c1c(C(=O)OC)c2cccnn2c1C(=O)c1ccc(C)cc1	29	26	19	46	65	25	–	–	–	–	–
N#C[C@H]1C[C@@H](C(=O)c2ccc(F)cc2)N2N=CC=C[C@@H]12	23	27	14	26	50	20	–	–	–	–	–
CCOC(=O)c1cc(C(=O)c2ccc(Cl)cc2)n2ncccc12	30	25	20	25	48	33	–	–	–	–	–
COC(=O)[C@@H]1[C@H](C(=O)OC)[C@H](C(=O)c2ccc(F)cc2)N2N=CC=C[C@@H]12	24	37	18	29	60	35	–	–	–	–	–
COC(=O)[C@@H]1[C@H](C(=O)OC)[C@H](C(=O)c2ccc(Cl)cc2)N2N=CC=C[C@@H]12	25	39	18	33	56	32	–	–	–	–	–
O=C(C[n+]1ccccn1)c1ccc(Cl)cc1.[Br-]	29	32	20	36	57	36	–	–	–	–	–
O=C(c1ccc(Cl)cc1)[C@H]1[C@@H]2C(=O)N(c3ccccc3)C(=O)[C@@H]2[C@@H]2C=CC=NN21	34	28	18	28	54	28	–	–	–	–	–
Cc1ccc(C(=O)[C@H]2[C@@H]3C(=O)N(c4ccccc4)C(=O)[C@@H]3[C@@H]3C=CC=NN32)cc1	29	37	18	31	73	24	–	–	–	–	–
CCOC(=O)c1cc(C(=O)c2ccc(F)cc2)n2ncccc12	22	22	20	27	48	23	–	–	–	–	–
O=C(C[n+]1ccccn1)c1ccc(F)cc1.[Br-]	19	31	20	38	61	31	–	–	–	–	–
N#C[C@H]1C[C@@H](C(=O)c2ccc(Cl)cc2)N2N=CC=C[C@@H]12	35	29	14	30	57	28	–	–	–	–	–
COC(=O)[C@H]1[C@H](C(=O)OC)[C@H](C(=O)c2ccc(F)cc2)N2N=CC=C[C@@H]12	27	35	17	29	51	35	–	–	–	–	–
CCOC(=O)c1cc(C(=O)c2ccc(C)cc2)n2ncccc12	28	37	18	40	56	25	–	–	–	–	–
COC(=O)[C@@H]1[C@H](C(=O)OC)[C@H](C(=O)c2ccc(C)cc2)N2N=CC=C[C@@H]12	30	39	19	41	62	37	–	–	–	–	–
O=C(c1ccc(F)cc1)[C@H]1[C@@H]2C(=O)N(c3ccccc3)C(=O)[C@@H]2[C@@H]2C=CC=NN21	25	28	16	27	63	25	–	–	–	–	–
Cc1ccc(C(=O)C[n+]2ccccn2)cc1.[Br-]	27	40	20	47	81	25	–	–	–	–	–
O=C(N[C@H](CO)[C@H](O)c1ccc([N+](=O)[O-])cc1)C(Cl)Cl [CHLORAMPHENICOL]	–	–	–	–	–	–	19	25	40	26	30
